Key:
SMMC-7721 [1] = assay: Cytotoxicity against human SMMC-7721 cells assessed as cell viability after 24 hrs by MTT assay; assay type: functional, cell-based; settings: SMMC-7721, 24 h
Outline: (§1)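 Cells pre-cultured 24 h at 37 C, then exposed for 24 h to compounds at […], with drug-free and DMSO solvent controls. MTT read-out: formazan dissolved in DMSO, absorbance at 568 nm. Inhibition rate taken relative to the negative control. IC50 from triplicate measurements.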

L02 = assay: Cytotoxicity against human L02 cells assessed as cell viability after 24 hrs by MTT assay; assay type: functional, cell-based; settings: L02, 24 h; outline: as §1
SMMC-7721 [2] = assay: Induction of apoptosis in human SMMC-7721 cells assessed as viable cells at 0.1 ug/ml after 48 hrs annexin V-[…]/PI by flow cytometry (reference value: 93.54 to 94.31%); assay type: functional; settings: read-out: Activity
SMMC-7721 [3] = assay: Induction of apoptosis in human SMMC-7721 cells assessed as early apoptotic cells at 0.1 ug/ml after 48 hrs annexin V-[…]/PI by flow cytometry (reference value: 3.3 to 3.16%); assay type: functional; settings: dose 0.1 µg/ml
SMMC-7721 [4] = assay: Induction of apoptosis in human SMMC-7721 cells assessed as late apoptotic cells at 0.1 ug/ml after 48 hrs annexin V-[…]/PI by flow cytometry (reference value: 2.42 to 3%); assay type: functional; settings: dose 0.1 µg/ml
SMMC-7721 [5] = assay: Induction of apoptosis in human SMMC-7721 cells assessed as necrotic cells at 0.1 ug/ml after 48 hrs annexin V-[…]/PI by flow cytometry (reference value: 0.15 to 0.29%); assay type: functional; settings: dose 0.1 µg/ml
SMMC-7721 [6] = assay: Induction of apoptosis in human SMMC-7721 cells assessed as viable cells at 10 ug/ml after 48 hrs annexin V-[…]/PI by flow cytometry (reference value: 93.54 to 94.31%); assay type: functional; settings: read-out: Activity
SMMC-7721 [7] = assay: Induction of apoptosis in human SMMC-7721 cells assessed as early apoptotic cells at 10 ug/ml after 48 hrs annexin V-[…]/PI by flow cytometry (reference value: 3.3 to 3.16%); assay type: functional; settings: dose 10 µg/ml
SMMC-7721 [8] = assay: Induction of apoptosis in human SMMC-7721 cells assessed as late apoptotic cells at 10 ug/ml after 48 hrs annexin V-[…]/PI by flow cytometry (reference value: 2.42 to 3%); assay type: functional; settings: dose 10 µg/ml
SMMC-7721 [9] = assay: Induction of apoptosis in human SMMC-7721 cells assessed as necrotic cells at 10 ug/ml after 48 hrs annexin V-[…]/PI by flow cytometry (reference value: 0.15 to 0.29%); assay type: functional; settings: dose 10 µg/ml
SMMC-7721 [10] = assay: Induction of apoptosis in human SMMC-7721 cells assessed as viable cells at 100 ug/ml after 48 hrs annexin V-[…]/PI by flow cytometry (reference value: 93.54 to 94.31%); assay type: functional; settings: read-out: Activity
SMMC-7721 [11] = assay: Induction of apoptosis in human SMMC-7721 cells assessed as early apoptotic cells at 100 ug/ml after 48 hrs annexin V-[…]/PI by flow cytometry (reference value: 3.3 to 3.16%); assay type: functional; settings: dose 100 µg/ml
SMMC-7721 [12] = assay: Induction of apoptosis in human SMMC-7721 cells assessed as late apoptotic cells at 100 ug/ml after 48 hrs annexin V-[…]/PI by flow cytometry (reference value: 2.42 to 3%); assay type: functional; settings: dose 100 µg/ml
SMMC-7721 [13] = assay: Induction of apoptosis in human SMMC-7721 cells assessed as necrotic cells at 100 ug/ml after 48 hrs annexin V-[…]/PI by flow cytometry (reference value: 0.15 to 0.29%); assay type: functional; settings: dose 100 µg/ml
SMMC-7721 [14] = assay: Cytotoxicity against human SMMC-7721 cells assessed as cell viability after 48 hrs by MTT assay; assay type: functional, cell-based; settings: SMMC-7721, 48 h
Outline: (§2)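 Cells pre-cultured 24 h at 37 C, then given fresh medium with compound at […] alongside drug-free and DMSO solvent controls. Incubated 48 h at 37 C, then MTT (2 mg/mL in PBS) added for 4 h. Formazan dissolved in DMSO and A568 read. Inhibition rate taken relative to the negative control. IC50 from triplicate measurements.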

SMMC-7721 [15] = assay: Cytotoxicity against human SMMC-7721 cells assessed as cell viability after 48 hrs in presence of 100 umol/L FeSO4 by MTT assay; assay type: functional, cell-based; settings: SMMC-7721, 48 h
MHCC97H = assay: Cytotoxicity against human MHCC97H cells assessed as cell viability after 48 hrs by MTT assay; assay type: functional, cell-based; outline: as §2
[16] = Cytotoxicity against human HCCLM3 cells assessed as cell viability after 48 hrs by MTT assay; assay type: functional, cell-based; settings: HCCLM3, 48 h; outline: as §2
Huh-7 = assay: Cytotoxicity against human HUH-7 cells assessed as cell viability after 48 hrs by MTT assay; assay type: functional, cell-based; settings: Huh-7, 48 h; outline: as §2
HCT-116 = assay: Cytotoxicity against human HCT-116 cells assessed as cell viability after 48 hrs by MTT assay; assay type: functional, cell-based; settings: HCT-116, 48 h; outline: as §2
CCD-18Co = assay: Cytotoxicity against human CCD-18C0 cells assessed as cell viability after 48 hrs by MTT assay; assay type: functional, cell-based; outline: as §2
MCF7 = assay: Cytotoxicity against human MCF7 cells assessed as cell viability after 48 hrs by MTT assay; assay type: functional, cell-based; settings: MCF7, 48 h; outline: as §2
MCF-10A = assay: Cytotoxicity against human MCF-10A cells assessed as cell viability after 48 hrs by MTT assay; assay type: cell-based; outline: as §2

Structure (SMILES): CC(C)[C@H]1CC[C@H](C)C[C@@H]1O[C@H]1OC(=O)C(Cl)=C1N1CCN([C@@H]2O[C@@H]3O[C@@]4(C)CC[C@H]5[C@H](C)CC[C@@H]([C@H]2C)[C@@]35OO4)CC1
- IC50 (SMMC-7721 [1]): 520 nM
- IC50 (L02): 640 nM

Structure (SMILES): COC1OC(=O)C(Br)=C1N1CCN([C@@H]2O[C@@H]3O[C@@]4(C)CC[C@H]5[C@H](C)CC[C@@H]([C@H]2C)[C@@]35OO4)CC1 (stereo partly drawn)
- IC50 (SMMC-7721 [1]): 290 nM
- IC50 (L02): 260 nM

Structure (SMILES): C[C@H]1[C@H](N2CCN(C3=C(Cl)C(=O)OC3O[C@H]3CC4CCC3(C)C4(C)C)CC2)O[C@@H]2O[C@@]3(C)CC[C@H]4[C@H](C)CC[C@@H]1[C@@]24OO3 (stereo partly drawn)
- IC50 (SMMC-7721 [1]): 570 nM
- IC50 (L02): 460 nM

Structure (SMILES): COC1OC(=O)C(Cl)=C1N1CCN([C@@H]2O[C@@H]3O[C@@]4(C)CC[C@H]5[C@H](C)CC[C@@H]([C@H]2C)[C@@]35OO4)CC1 (stereo partly drawn)
- IC50 (SMMC-7721 [1]): 260 nM
- IC50 (L02): 320 nM
- viability at 0.1 µg/mL (SMMC-7721 [2]): 88.6%
- Activity (SMMC-7721 [3]): 4.26%
- Activity (SMMC-7721 [4]): 3.21%
- Activity (SMMC-7721 [5]): 0.14%
- viability at 10 µg/mL (SMMC-7721 [6]): 82.1%
- Activity (SMMC-7721 [7]): 8.77%
- Activity (SMMC-7721 [8]): 6.06%
- Activity (SMMC-7721 [9]): 0.49%
- viability at 100 µg/mL (SMMC-7721 [10]): 60.3%
- Activity (SMMC-7721 [11]): 20.35%
- Activity (SMMC-7721 [12]): 14.42%
- Activity (SMMC-7721 [13]): 0.73%
- IC50 (SMMC-7721 [14]): 110 nM
- IC50 (SMMC-7721 [15]): 100 nM
- IC50 (MHCC97H): 100 nM
- IC50 [16]: 100 nM
- IC50 (Huh-7): 160 nM
- IC50 (HCT-116): 100 nM
- IC50 (CCD-18Co): 100 nM
- IC50 (MCF7): 80 nM
- IC50 (MCF-10A): 220 nM

Structure (SMILES): C[C@H]1[C@H](N2CCN(C3=C(Br)C(=O)O[C@@H]3O[C@H]3CC4CCC3(C)C4(C)C)CC2)O[C@@H]2O[C@@]3(C)CC[C@H]4[C@H](C)CC[C@@H]1[C@@]24OO3
- IC50 (SMMC-7721 [1]): 480 nM
- IC50 (L02): 480 nM

Structure (SMILES): CC(C)[C@H]1CC[C@H](C)C[C@@H]1O[C@H]1OC(=O)C(Br)=C1N1CCN([C@@H]2O[C@@H]3O[C@@]4(C)CC[C@H]5[C@H](C)CC[C@@H]([C@H]2C)[C@@]35OO4)CC1
- IC50 (SMMC-7721 [1]): 390 nM
- IC50 (L02): 360 nM

Structure (SMILES): CCOC1OC(=O)C(Cl)=C1N1CCN([C@@H]2O[C@@H]3O[C@@]4(C)CC[C@H]5[C@H](C)CC[C@@H]([C@H]2C)[C@@]35OO4)CC1 (stereo partly drawn)
- IC50 (SMMC-7721 [1]): 560 nM
- IC50 (L02): > 700 nM

Structure (SMILES): CCOC1OC(=O)C(Br)=C1N1CCN([C@@H]2O[C@@H]3O[C@@]4(C)CC[C@H]5[C@H](C)CC[C@@H]([C@H]2C)[C@@]35OO4)CC1 (stereo partly drawn)
- IC50 (SMMC-7721 [1]): 430 nM
- IC50 (L02): 500 nM

Structure (SMILES): C[C@H]1[C@H](O)O[C@@H]2O[C@@]3(C)CC[C@H]4[C@H](C)CC[C@@H]1[C@@]24OO3
- IC50 (SMMC-7721 [1]): > 700 nM
- IC50 (L02): 220 nM

Structure (SMILES): C[C@@H]1CC[C@H]2[C@@H](C)C(=O)O[C@@H]3O[C@@]4(C)CC[C@@H]1[C@]32OO4 [ARTEMISININ]
- IC50 (SMMC-7721 [1]): 630 nM
- IC50 (L02): 430 nM

Structure (SMILES): CC[C@]1(O)C[C@H]2CN(CCc3c([nH]c4ccccc34)[C@@](C(=O)OC)(c3cc4c(cc3OC)N(C=O)[C@H]3[C@@](O)(C(=O)OC)[C@H](OC(C)=O)[C@]5(CC)C=CCN6CC[C@]43[C@@H]65)C2)C1 [VINCRISTINE]
- IC50 (SMMC-7721 [1]): 270 nM
- IC50 (L02): 300 nM
